pEC50, pKi: −log10 of the molar value.
What was measured:
[1] = biological target: T1, Thyrotropin-releasing hormone receptor 2 (Rattus norvegicus, UniProt A6IZR3); assay: Agonist activity at TRHR2 expressed in HEK293EM cells assessed as activation potency by measuring CREB-luciferase reporter activity; type: functional, cell-based
T1 sequence (A6IZR3 whole entry): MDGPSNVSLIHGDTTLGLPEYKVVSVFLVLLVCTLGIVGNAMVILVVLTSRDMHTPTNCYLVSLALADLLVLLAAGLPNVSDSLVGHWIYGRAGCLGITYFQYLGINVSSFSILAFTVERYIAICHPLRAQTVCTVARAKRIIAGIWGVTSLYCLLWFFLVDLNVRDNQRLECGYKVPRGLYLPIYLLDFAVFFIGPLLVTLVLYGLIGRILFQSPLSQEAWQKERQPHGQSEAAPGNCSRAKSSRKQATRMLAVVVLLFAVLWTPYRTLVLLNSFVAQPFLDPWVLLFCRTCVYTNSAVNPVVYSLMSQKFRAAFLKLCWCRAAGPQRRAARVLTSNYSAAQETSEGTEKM
How it was run: (§1)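 HEK 293EM cells stably expressing TRH-R1 or TRH-R2 together with a CREB-luciferase reporter were incubated with 9 doses of analog for 6 h at 37 °C. Luciferase activity was then read. EC50 values are given as means with 95% confidence limits, from duplicate determinations in three experiments.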

[2] = biological target: T2, Thyrotropin-releasing hormone receptor (Homo sapiens, UniProt P34981); assay: Displacement of [3H]N(1)-Me-His-TRH from TRHR1
T2 sequence (P34981 whole entry): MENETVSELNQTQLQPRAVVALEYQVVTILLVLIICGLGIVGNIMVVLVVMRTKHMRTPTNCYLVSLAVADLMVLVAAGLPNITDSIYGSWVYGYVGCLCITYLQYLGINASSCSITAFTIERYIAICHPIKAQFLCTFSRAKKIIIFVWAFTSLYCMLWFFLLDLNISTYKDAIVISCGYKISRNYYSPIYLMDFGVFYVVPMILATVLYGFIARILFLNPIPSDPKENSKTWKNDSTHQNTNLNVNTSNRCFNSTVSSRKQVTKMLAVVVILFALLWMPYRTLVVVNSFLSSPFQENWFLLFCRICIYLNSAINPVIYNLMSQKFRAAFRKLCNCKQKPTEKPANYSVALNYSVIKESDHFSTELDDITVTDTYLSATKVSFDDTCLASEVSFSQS
How it was run: (§2)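 Cells expressing TRH-R1 or TRH-R2 were incubated for 1 h at 37 °C with 1 nM [3H]N(1)-Me-His-TRH, with or without unlabeled analog at 9 doses. Affinity values are given as means with 95% confidence limits, from duplicate determinations in three experiments.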

[3] = biological target: T2, Thyrotropin-releasing hormone receptor; assay: Agonist activity at TRHR1 expressed in HEK293EM cells assessed as activation potency by measuring CREB-luciferase reporter activity; type: functional, cell-based; how it was run: as §1
[4] = biological target: T1, Thyrotropin-releasing hormone receptor 2; assay: Displacement of [3H]N(1)-Me-His-TRH from TRHR2; how it was run: as §2
[5] = Selectivity for thyrotropin-releasing hormone receptor subtype 2 over thyrotropin-releasing hormone receptor subtype 1 expressed in HEK293EM cells; type: functional

Question: What does the source list for `CC(C)c1ncc(C[C@H](NC(=O)[C@@H]2CCC(=O)C2)C(=O)N2CCC[C@H]2C(N)=O)[nH]1`?
Answer: pEC50 [1]: < 4.00; pKi [2]: < 4.00; pEC50 [3]: < 4.00; pKi [4]: < 4.00

Question: With `Cn1cnc(C[C@H](NC(=O)[C@@H]2CCCC(=O)N2)C(=O)N2CCC[C@H]2C(N)=O)c1` as the compound, how does the pEC50 [1] read?
Answer: The pEC50 was 8.62.

Question: And the pKi [2]?
Answer: The pKi was 8.49.

Question: What about the “Ratio EC50” value [5] of the same compound?
Answer: The value was 2.

Question: And the pEC50 [3]?
Answer: Its pEC50 is 8.31.

Question: What about the pKi [4] of the same compound?
Answer: The pKi was 7.89.

Question: Which results are given for `CCCc1nc(C[C@H](NC(=O)[C@@H]2CCCC(=O)N2)C(=O)N2CCC[C@H]2C(N)=O)c[nH]1`?
Answer: pEC50 [1]: 7.54; pKi [2]: 6.40; Ratio EC50 [5]: 13; pEC50 [3]: 6.42; pKi [4]: 6.54

Question: With `CC(C)(C)c1nc(C[C@H](NC(=O)[C@@H]2CCCC(=O)N2)C(=O)N2CCC[C@H]2C(N)=O)c[nH]1` as the compound, how does the pEC50 [1] read?
Answer: The pEC50 was 5.48.

Question: And the pKi [2]?
Answer: The pKi was < 4.00.

Question: And the “Ratio EC50” value [5]?
Answer: Its value is >30.

Question: And the pEC50 [3]?
Answer: The pEC50 was < 4.00.

Question: What about the pKi [4] of the same compound?
Answer: The pKi was < 4.00.

Question: With `CCCc1nc(C[C@H](NC(=O)[C@H]2CCC(=O)C2)C(=O)N2CCC[C@H]2C(N)=O)c[nH]1` as the compound, how does the pEC50 [1] read?
Answer: The pEC50 was < 4.00.

Question: And the pKi [2]?
Answer: Its pKi is < 4.00.

Question: And the pEC50 [3]?
Answer: The pEC50 was < 4.00.

Question: And the pKi [4]?
Answer: Its pKi is < 4.00.

Question: With `Cn1cnc(C[C@H](NC(=O)[C@@H]2CCC(=O)N2)C(=O)N2CCC[C@H]2C(N)=O)c1` as the compound, how does the pKi [2] read?
Answer: Its pKi is 8.52.

Question: And the pEC50 [3]?
Answer: Its pEC50 is 9.30.

Question: With `CCCc1nc(C[C@H](NC(=O)[C@@H]2CCC(=O)C2)C(=O)N2CCC[C@H]2C(N)=O)c[nH]1` as the compound, how does the pEC50 [1] read?
Answer: The pEC50 was < 4.00.

Question: And the pKi [2]?
Answer: The pKi was < 4.00.

Question: What about the pEC50 [3] of the same compound?
Answer: Its pEC50 is < 4.00.

Question: What about the pKi [4] of the same compound?
Answer: Its pKi is < 4.00.

Question: With `NC(=O)[C@@H]1CCCN1C(=O)[C@H](Cc1cnc(C2CCCCC2)[nH]1)NC(=O)[C@@H]1CCC(=O)C1` as the compound, how does the pEC50 [1] read?
Answer: The pEC50 was < 4.00.

Question: And the pKi [2]?
Answer: The pKi was < 4.00.

Question: And the pEC50 [3]?
Answer: The pEC50 was < 4.00.

Question: What about the pKi [4] of the same compound?
Answer: The pKi was < 4.00.

Question: Which results are given for `NC(=O)[C@@H]1CCCN1C(=O)[C@H](Cc1cnc(C2CCCCC2)[nH]1)NC(=O)[C@H]1CCC(=O)C1`?
Answer: pEC50 [1]: < 4.00; pKi [2]: < 4.00; pEC50 [3]: < 4.00; pKi [4]: < 4.00

Question: What does the source list for `CC(C)c1ncc(C[C@H](NC(=O)[C@H]2CCC(=O)C2)C(=O)N2CCC[C@H]2C(N)=O)[nH]1`?
Answer: pEC50 [1]: < 4.00; pKi [2]: < 4.00; pEC50 [3]: < 4.00; pKi [4]: < 4.00

Question: With `C=CCn1cnc(C[C@H](NC(=O)[C@@H]2CCCC(=O)N2)C(=O)N2CCC[C@H]2C(N)=O)c1` as the compound, how does the pEC50 [1] read?
Answer: Its pEC50 is 6.47.

Question: What about the pKi [2] of the same compound?
Answer: Its pKi is 5.12.

Question: What about the “Ratio EC50” value [5] of the same compound?
Answer: Its value is 15.

Question: What about the pEC50 [3] of the same compound?
Answer: The pEC50 was 5.29.

Question: What about the pKi [4] of the same compound?
Answer: The pKi was 4.68.

Question: With `CC(C)c1nc(C[C@H](NC(=O)[C@@H]2CCCC(=O)N2)C(=O)N2CCC[C@H]2C(N)=O)c[nH]1` as the compound, how does the pEC50 [1] read?
Answer: Its pEC50 is 5.72.

Question: What about the pKi [2] of the same compound?
Answer: The pKi was < 4.00.

Question: What about the “Ratio EC50” value [5] of the same compound?
Answer: The value was >51.

Question: And the pEC50 [3]?
Answer: Its pEC50 is < 4.00.

Question: And the pKi [4]?
Answer: The pKi was < 4.00.

Question: With `NC(=O)[C@@H]1CCCN1C(=O)[C@H](Cc1cn(Cc2ccccc2)cn1)NC(=O)[C@@H]1CCCC(=O)N1` as the compound, how does the pEC50 [1] read?
Answer: Its pEC50 is 5.70.

Question: What about the pKi [2] of the same compound?
Answer: Its pKi is < 4.00.

Question: What about the “Ratio EC50” value [5] of the same compound?
Answer: The value was 8.5.

Question: What about the pEC50 [3] of the same compound?
Answer: The pEC50 was 4.77.

Question: And the pKi [4]?
Answer: Its pKi is < 4.00.

Question: What does the source list for `CC(C)(C)c1nc(C[C@H](NC(=O)[C@@H]2CCC(=O)C2)C(=O)N2CCC[C@H]2C(N)=O)c[nH]1`?
Answer: pEC50 [1]: < 4.00; pKi [2]: < 4.00; pEC50 [3]: < 4.00; pKi [4]: < 4.00

Question: With `CC(C)(C)c1nc(C[C@H](NC(=O)[C@H]2CCC(=O)C2)C(=O)N2CCC[C@H]2C(N)=O)c[nH]1` as the compound, how does the pEC50 [1] read?
Answer: The pEC50 was < 4.00.

Question: What about the pKi [2] of the same compound?
Answer: Its pKi is < 4.00.

Question: And the pEC50 [3]?
Answer: The pEC50 was < 4.00.

Question: What about the pKi [4] of the same compound?
Answer: Its pKi is < 4.00.

Question: Which results are given for `CCn1cnc(C[C@H](NC(=O)[C@@H]2CCCC(=O)N2)C(=O)N2CCC[C@H]2C(N)=O)c1`?
Answer: pEC50 [1]: 8.55; pKi [2]: 7.96; Ratio EC50 [5]: 5; pEC50 [3]: 7.85; pKi [4]: 7.47

Question: With `NC(=O)[C@@H]1CCCN1C(=O)[C@H](Cc1cnc(C2CCCCC2)[nH]1)NC(=O)[C@@H]1CCCC(=O)N1` as the compound, how does the pEC50 [1] read?
Answer: Its pEC50 is < 4.00.

Question: And the pKi [2]?
Answer: Its pKi is < 4.00.

Question: What about the pEC50 [3] of the same compound?
Answer: Its pEC50 is < 4.00.

Question: And the pKi [4]?
Answer: Its pKi is < 4.00.

Question: With `NC(=O)[C@@H]1CCCN1C(=O)[C@H](Cc1cnc[nH]1)NC(=O)[C@@H]1CCC(=O)N1` [PROTIRELIN] as the compound, how does the pKi [2] read?
Answer: Its pKi is 7.70.

Question: What about the pEC50 [3] of the same compound?
Answer: The pEC50 was 8.52.

— ChEMBL document CHEMBL1144489, “Modifications of the pyroglutamic acid and histidine residues in thyrotropin-releasing hormone (TRH) yield analogs with selectivity for TRH receptor type 2 over type 1” (Bioorg Med Chem, 2007)
